Paper PMC3901407 (Nature methods, 2013)

Tests used:
[1] = tested on: JNK activation in C22A-ZAK-transfected HEK-293T cells; experiment: Western blotting of phospho-JNK; assay type: cell-based, human; conditions: H2O2 1 mM, 30 min
Outline: (§1)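 HEK-293T cells stably expressing FLAG-ZAK came from retroviral infection and hygromycin selection. They grew 24 h in DMEM/10% FBS, then were serum-starved 24 h and treated at 37 °C. Cells were sonicated in PBS with protease and phosphatase inhibitors. For blotting, 30 μg soluble lysate went on SDS-PAGE and nitrocellulose, blocked in 5% milk/TBST, with primary antibodies (1:2000, 16 h, 4 °C) and IRDye secondaries (1:10,000, 1 h). Read-out: infrared-scanned phospho-JNK, normalized.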

[2] = tested on: JNK activation in WT-ZAK-transfected HEK-293T cells; experiment: Western blotting of phospho-JNK; assay type: cell-based, human; conditions: H2O2 1 mM, 30 min
Outline: as §1

WT-ZAK and C22A-ZAK [3] = target: T1, WT-ZAK and C22A-ZAK (Homo sapiens, UniProt Q9NYL2); experiment: gel-based ABPP, HNEyne labelling in living cells; assay type: cell-based; conditions: 5 μM HNEyne, 1 hour, 37°C
T1 sequence (Q9NYL2 1-455 isoform Q9NYL2-2, stated change not applied): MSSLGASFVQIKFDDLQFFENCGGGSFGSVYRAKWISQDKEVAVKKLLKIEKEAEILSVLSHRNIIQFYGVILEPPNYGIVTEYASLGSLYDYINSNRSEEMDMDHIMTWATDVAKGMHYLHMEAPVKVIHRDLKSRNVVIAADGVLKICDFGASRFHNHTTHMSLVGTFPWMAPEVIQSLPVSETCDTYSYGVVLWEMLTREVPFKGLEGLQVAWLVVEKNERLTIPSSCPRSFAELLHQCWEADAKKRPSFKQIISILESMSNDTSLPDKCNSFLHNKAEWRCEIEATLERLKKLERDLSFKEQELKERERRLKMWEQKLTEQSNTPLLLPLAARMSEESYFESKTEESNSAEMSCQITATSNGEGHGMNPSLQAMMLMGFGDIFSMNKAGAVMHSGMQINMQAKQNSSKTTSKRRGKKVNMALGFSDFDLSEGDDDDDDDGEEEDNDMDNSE

WT-ZAK and C22A-ZAK [4] = target: T1, WT-ZAK and C22A-ZAK; experiment: gel-based ABPP, HNEyne labelling in proteomes; assay type: binding; conditions: 10 μM HNEyne, 1 hour, HEK-293T lysate

SMILES	JNK activity after H2O2 [1]	JNK activity after H2O2 [2]	direct labeling of ZAK by HNEyne in living cells (WT-ZAK and C22A-ZAK [3])	direct labeling of ZAK by HNEyne in vitro (WT-ZAK and C22A-ZAK [4])
OO [H2O2]	stimulated JNK activity	stimulated JNK activity		
C#CCCCC(O)C=CC=O (stereo not shown) [HNEyne]			direct labeling of WT-, but not the C22A-ZAK mutant	direct labeling of WT-, but not the C22A-ZAK mutant
